Laboratory results from ChEMBL document CHEMBL4689842, “EUbOPEN Chemogenomics Library wave 1” (2021).
“And” between values parts separate entries of the source, which are not always exact repeats. Identical values can stand only once.

System: HEK-293T
Experiment: Multiplex assay against HEK293T;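 as to Population Tubulin-Different-Phenotype (%): share of the cells with healthy nuclei that show this phenotype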
Assay type: toxicity, cell-based
Details: human
How it was run: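 Live cells were stained at seeding with Hoechst33342, BioTracker Green Microtubule Cytoskeleton Dye, MitoTracker Red and Annexin V Alexa Fluor 680. Following compound addition, they were imaged on a CQ1 microscope at 37°C and 5% CO2 and gated by CellPathfinder machine learning into Hoechst high-intensity objects or normal cells, with normal cells split into healthy, pyknosed or fragmented nuclei and pyknosed cells into mitotic or apoptotic. Tubulin, mitochondrial-mass and membrane-permeability phenotypes are per cents of healthy-nucleus cells.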

[1] = 12 h, 1 µM, compound concentration 1 uM, replicate 1
[2] = 12 h, 1 µM, compound concentration 1 uM, replicate 2
[3] = 12 h, 10 µM, compound concentration 10 uM, replicate 1
[4] = 12 h, 10 µM, compound concentration 10 uM, replicate 2
[5] = 24 h, 1 µM, compound concentration 1 uM, replicate 1
[6] = 24 h, 1 µM, compound concentration 1 uM, replicate 2
[7] = 24 h, 10 µM, compound concentration 10 uM, replicate 1
[8] = 24 h, 10 µM, compound concentration 10 uM, replicate 2
[9] = 48 h, 1 µM, compound concentration 1 uM, replicate 1
[10] = 48 h, 1 µM, compound concentration 1 uM, replicate 2
[11] = 48 h, 10 µM, compound concentration 10 uM, replicate 1
[12] = 48 h, 10 µM, compound concentration 10 uM, replicate 2

## C=CCn1c(=O)c2cnc(Nc3ccc(N4CCN(C)CC4)cc3)nc2n1-c1cccc(C(C)(C)O)n1 [ADAVOSERTIB]
[1]
  Population Apoptotic (%): 16%
  Population Fragmented Nuclei (%): 23%
  Population Healthy Nuclei (%): 36%
  Population Hoechst High Intensity Objects (%): 14%
  Population Membrane Permeable-Phenotype (%): 4%
  Population Mitochondria Different-Phenotype (%): 3%
  Population Mitotic Cells (%): 83%
  Population Normal (%): 85%
  Population Pyknosed Nuclei (%): 39%
  Population Tubulin-Different-Phenotype (%): 2%
  Total Cell Count: 606
[2]
  Population Apoptotic (%): 13%
  Population Fragmented Nuclei (%): 7%
  Population Healthy Nuclei (%): 62%
  Population Hoechst High Intensity Objects (%): 3%
  Population Membrane Permeable-Phenotype (%): 3%
  Population Mitochondria Different-Phenotype (%): 16%
  Population Mitotic Cells (%): 86%
  Population Normal (%): 96%
  Population Pyknosed Nuclei (%): 30%
  Population Tubulin-Different-Phenotype (%): 15%
  Total Cell Count: 1183
[3]
  Population Apoptotic (%): 12%
  Population Fragmented Nuclei (%): 20%
  Population Healthy Nuclei (%): 22%
  Population Hoechst High Intensity Objects (%): 17%
  Population Membrane Permeable-Phenotype (%): 16%
  Population Mitochondria Different-Phenotype (%): 16%
  Population Mitotic Cells (%): 87%
  Population Normal (%): 82%
  Population Pyknosed Nuclei (%): 56%
  Population Tubulin-Different-Phenotype (%): 47%
  Total Cell Count: 637
[4]
  Population Apoptotic (%): 9%
  Population Fragmented Nuclei (%): 15%
  Population Healthy Nuclei (%): 27%
  Population Hoechst High Intensity Objects (%): 2%
  Population Membrane Permeable-Phenotype (%): 4%
  Population Mitochondria Different-Phenotype (%): 32%
  Population Mitotic Cells (%): 90%
  Population Normal (%): 97%
  Population Tubulin-Different-Phenotype (%): 70%
  Total Cell Count: 1182
[5]
  Population Apoptotic (%): 17%
  Population Fragmented Nuclei (%): 22%
  Population Healthy Nuclei (%): 46%
  Population Hoechst High Intensity Objects (%): 9%
  Population Membrane Permeable-Phenotype (%): 6%
  Population Mitochondria Different-Phenotype (%): 5%
  Population Mitotic Cells (%): 82%
  Population Normal (%): 90%
  Population Pyknosed Nuclei (%): 30%
  Population Tubulin-Different-Phenotype (%): 6%
  Total Cell Count: 590
[6]
  Population Apoptotic (%): 16%
  Population Fragmented Nuclei (%): 7%
  Population Healthy Nuclei (%): 58%
  Population Hoechst High Intensity Objects (%): 4%
  Population Membrane Permeable-Phenotype (%): 5%
  Population Mitochondria Different-Phenotype (%): 14%
  Population Mitotic Cells (%): 83%
  Population Normal (%): 95%
  Population Pyknosed Nuclei (%): 33%
  Population Tubulin-Different-Phenotype (%): 32%
  Total Cell Count: 1164
[7]
  Population Apoptotic (%): 21%
  Population Fragmented Nuclei (%): 27%
  Population Healthy Nuclei (%): 26%
  Population Hoechst High Intensity Objects (%): 18%
  Population Membrane Permeable-Phenotype (%): 12%
  Population Mitochondria Different-Phenotype (%): 32%
  Population Mitotic Cells (%): 78%
  Population Normal (%): 81%
  Population Pyknosed Nuclei (%): 46%
  Population Tubulin-Different-Phenotype (%): 56%
  Total Cell Count: 609
[8]
  Population Apoptotic (%): 20%
  Population Fragmented Nuclei (%): 15%
  Population Healthy Nuclei (%): 39%
  Population Hoechst High Intensity Objects (%): 3%
  Population Membrane Permeable-Phenotype (%): 3%
  Population Mitochondria Different-Phenotype (%): 53%
  Population Mitotic Cells (%): 79%
  Population Normal (%): 96%
  Population Pyknosed Nuclei (%): 44%
  Population Tubulin-Different-Phenotype (%): 80%
  Total Cell Count: 1042

## O=C(Nc1ccc(-n2nc(-c3cccnc3)cc2C(F)(F)F)cn1)c1ccc(-c2ccccc2)c(F)c1 [BI 2049]
[1]
  Population Apoptotic (%): 46%
  Population Fragmented Nuclei (%): 22%
  Population Healthy Nuclei (%): 24%
  Population Hoechst High Intensity Objects (%): 21%
  Population Membrane Permeable-Phenotype (%): 0%
  Population Mitochondria Different-Phenotype (%): 60%
  Population Mitotic Cells (%): 53%
  Population Normal (%): 78%
  Population Pyknosed Nuclei (%): 53%
  Population Tubulin-Different-Phenotype (%): 10%
  Total Cell Count: 147
[2]
  Population Apoptotic (%): 3%
  Population Fragmented Nuclei (%): 11%
  Population Healthy Nuclei (%): 37%
  Population Hoechst High Intensity Objects (%): 2%
  Population Membrane Permeable-Phenotype (%): 3%
  Population Mitochondria Different-Phenotype (%): 8%
  Population Mitotic Cells (%): 96%
  Population Normal (%): 97%
  Population Pyknosed Nuclei (%): 51%
  Population Tubulin-Different-Phenotype (%): 1%
  Total Cell Count: 166
[3]
  Population Apoptotic (%): 63%
  Population Fragmented Nuclei (%): 12%
  Population Healthy Nuclei (%): 23%
  Population Hoechst High Intensity Objects (%): 11%
  Population Membrane Permeable-Phenotype (%): 3%
  Population Mitochondria Different-Phenotype (%): 90%
  Population Mitotic Cells (%): 36%
  Population Normal (%): 88%
  Population Pyknosed Nuclei (%): 64%
  Population Tubulin-Different-Phenotype (%): 65%
  Total Cell Count: 254
[4]
  Population Apoptotic (%): 12%
  Population Fragmented Nuclei (%): 5%
  Population Healthy Nuclei (%): 47%
  Population Hoechst High Intensity Objects (%): 3%
  Population Membrane Permeable-Phenotype (%): 9%
  Population Mitochondria Different-Phenotype (%): 15%
  Population Mitotic Cells (%): 88%
  Population Normal (%): 96%
  Population Pyknosed Nuclei (%): 47%
  Population Tubulin-Different-Phenotype (%): 13%
  Total Cell Count: 276
[5]
  Population Apoptotic (%): 65%
  Population Fragmented Nuclei (%): 25%
  Population Healthy Nuclei (%): 30%
  Population Hoechst High Intensity Objects (%): 26%
  Population Membrane Permeable-Phenotype (%): 6%
  Population Mitochondria Different-Phenotype (%): 59%
  Population Mitotic Cells (%): 34%
  Population Normal (%): 73%
  Population Pyknosed Nuclei (%): 43%
  Population Tubulin-Different-Phenotype (%): 31%
  Total Cell Count: 143
[6]
  Population Apoptotic (%): 12%
  Population Fragmented Nuclei (%): 7%
  Population Healthy Nuclei (%): 73%
  Population Hoechst High Intensity Objects (%): 4%
  Population Membrane Permeable-Phenotype (%): 3%
  Population Mitochondria Different-Phenotype (%): 6%
  Population Mitotic Cells (%): 87%
  Population Normal (%): 95%
  Population Pyknosed Nuclei (%): 19%
  Population Tubulin-Different-Phenotype (%): 4%
  Total Cell Count: 212
[7]
  Population Apoptotic (%): 60%
  Population Fragmented Nuclei (%): 12%
  Population Healthy Nuclei (%): 27%
  Population Hoechst High Intensity Objects (%): 13%
  Population Membrane Permeable-Phenotype (%): 3%
  Population Mitochondria Different-Phenotype (%): 82%
  Population Mitotic Cells (%): 39%
  Population Normal (%): 86%
  Population Pyknosed Nuclei (%): 60%
  Population Tubulin-Different-Phenotype (%): 53%
  Total Cell Count: 266
[8]
  Population Apoptotic (%): 5%
  Population Fragmented Nuclei (%): 6%
  Population Healthy Nuclei (%): 64%
  Population Hoechst High Intensity Objects (%): 2%
  Population Membrane Permeable-Phenotype (%): 6%
  Population Mitochondria Different-Phenotype (%): 14%
  Population Mitotic Cells (%): 94%
  Population Normal (%): 97%
  Population Pyknosed Nuclei (%): 29%
  Population Tubulin-Different-Phenotype (%): 23%
  Total Cell Count: 339
[9]
  Population Apoptotic (%): 54%
  Population Fragmented Nuclei (%): 27%
  Population Healthy Nuclei (%): 35%
  Population Hoechst High Intensity Objects (%): 18%
  Population Membrane Permeable-Phenotype (%): 2%
  Population Mitochondria Different-Phenotype (%): 20%
  Population Mitotic Cells (%): 46%
  Population Normal (%): 81%
  Population Pyknosed Nuclei (%): 37%
  Population Tubulin-Different-Phenotype (%): 14%
  Total Cell Count: 166
[10]
  Population Apoptotic (%): 11%
  Population Fragmented Nuclei (%): 7%
  Population Healthy Nuclei (%): 83%
  Population Hoechst High Intensity Objects (%): 2%
  Population Mitochondria Different-Phenotype (%): 3%
  Population Mitotic Cells (%): 88%
  Population Normal (%): 97%
  Population Pyknosed Nuclei (%): 8%
  Population Tubulin-Different-Phenotype (%): 6%
  Total Cell Count: 420
[11]
  Population Apoptotic (%): 55%
  Population Fragmented Nuclei (%): 14%
  Population Healthy Nuclei (%): 28%
  Population Hoechst High Intensity Objects (%): 18%
  Population Membrane Permeable-Phenotype (%): 1%
  Population Mitochondria Different-Phenotype (%): 52%
  Population Mitotic Cells (%): 44%
  Population Normal (%): 81%
  Population Pyknosed Nuclei (%): 56%
  Population Tubulin-Different-Phenotype (%): 40%
  Total Cell Count: 298
[12]
  Population Apoptotic (%): 7%
  Population Fragmented Nuclei (%): 6%
  Population Healthy Nuclei (%): 82%
  Population Hoechst High Intensity Objects (%): 2%
  Population Membrane Permeable-Phenotype (%): 5%
  Population Mitochondria Different-Phenotype (%): 4%
  Population Mitotic Cells (%): 92%
  Population Normal (%): 97%
  Population Pyknosed Nuclei (%): 10%
  Population Tubulin-Different-Phenotype (%): 21%
  Total Cell Count: 633

## Cn1nc(C(=O)NCc2ccc(C(=O)O)cc2)cc1-c1ccc2[nH]ccc2c1 [BI 4395]
[3]
  Population Apoptotic (%): 20% and 23%
  Population Fragmented Nuclei (%): 9% and 10%
  Population Healthy Nuclei (%): 78% and 75%
  Population Hoechst High Intensity Objects (%): 9% and 8%
  Population Membrane Permeable-Phenotype (%): 4% and 2%
  Population Mitochondria Different-Phenotype (%): 2% and 7%
  Population Mitotic Cells (%): 79% and 76%
  Population Normal (%): 90% and 91%
  Population Pyknosed Nuclei (%): 12% and 14%
  Population Tubulin-Different-Phenotype (%): 2% and 3%
  Total Cell Count: 895 and 750
[4]
  Population Apoptotic (%): 5% and 6%
  Population Healthy Nuclei (%): 84%
  Population Hoechst High Intensity Objects (%): 1%
  Population Membrane Permeable-Phenotype (%): 1%
  Population Mitochondria Different-Phenotype (%): 4%
  Population Mitotic Cells (%): 94% and 93%
  Population Normal (%): 98%
  Population Pyknosed Nuclei (%): 5% and 4%
  Population Tubulin-Different-Phenotype (%): 4%
  Total Cell Count: 1558 and 1918
[7]
  Population Apoptotic (%): 15% and 13%
  Population Fragmented Nuclei (%): 11% and 14%
  Population Healthy Nuclei (%): 81% and 80%
  Population Hoechst High Intensity Objects (%): 6% and 4%
  Population Membrane Permeable-Phenotype (%): 9% and 6%
  Population Mitochondria Different-Phenotype (%): 2% and 4%
  Population Mitotic Cells (%): 84% and 86%
  Population Normal (%): 93% and 95%
  Population Pyknosed Nuclei (%): 6% and 5%
  Population Tubulin-Different-Phenotype (%): 3% and 5%
  Total Cell Count: 1152 and 1021
[8]
  Population Fragmented Nuclei (%): 26% and 29%
  Population Healthy Nuclei (%): 71% and 68%
  Population Hoechst High Intensity Objects (%): 2% and 3%
  Population Membrane Permeable-Phenotype (%): 4%
  Population Mitochondria Different-Phenotype (%): 1%
  Population Mitotic Cells (%): 98% and 91%
  Population Normal (%): 97% and 96%
  Population Pyknosed Nuclei (%): 2% and 1%
  Total Cell Count: 2665 and 3275
